# Test results taken from ChEMBL document CHEMBL2021769, “Isolation, structure elucidation, and biological evaluation of 16,23-epoxycucurbitacin constituents from Eleaocarpus chinensis” (J Nat Prod, 2012).
# pIC50: −log10 of the molar value. Active and inactive are the calls of the source. The rule behind the calls is not given here.
# Tests used:
# [1] = tested on: HT-29; assay: Cytotoxicity against human HT-29 cells after 3 days by sulforhodamine B assay; type: functional, cell-based; conditions: HT-29, 72 h
# [2] = tested on: MDA-MB-435; assay: Antitumor activity against human MDA-MB-435 cells xenografted in immunodeficient NCr nu/nu mouse assessed as inhibition of tumor growth at 0.5 to 10 mg/kg, ip dosed as four daily injections on day 3,4,5 and 6 followed by fiber retrieval on day 7 by in-vivo hollow fiber assay; type: functional, organism-based
# Summary of the method: (§1)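 Murine hollow fiber model, ip route; fibers loaded per fiber with HT29 1 × 10⁶, MCF-7 5 × 10⁶, or MDA-MB-435 1 × 10⁶ cells. Dosing 0.5 to 10 mg/kg per day for four days in 5% EtOH/5% Tween 80 in physiologic saline; paclitaxel positive control at 2.0 mg/kg per day for four days. Proliferation inhibition assessed in each cell type.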
# [3] = tested on: MCF7; assay: Antitumor activity against human MCF7 cells xenografted in immunodeficient NCr nu/nu mouse assessed as inhibition of tumor growth at 0.5 to 10 mg/kg, ip dosed as four daily injections on day 3,4,5 and 6 followed by fiber retrieval on day 7 by in-vivo hollow fiber assay; type: functional, organism-based; summary of the method: as §1
# [4] = tested on: HT-29; assay: Cytotoxicity against human HT-29 cells after 3 days by mitochondrial transmembrane potential assay; type: functional, cell-based; conditions: HT-29, 72 h
# [5] = tested on: HT-29; assay: Antitumor activity against human HT-29 cells xenografted in immunodeficient NCr nu/nu mouse assessed as inhibition of tumor growth at 0.5 to 10 mg/kg, ip dosed as four daily injections on day 3,4,5 and 6 followed by fiber retrieval on day 7 by in-vivo hollow fiber assay; type: functional, organism-based; summary of the method: as §1
structure (smiles),measurement,setting,value
C/C(C=O)=C\[C@H]1C[C@](C)(O)[C@H]2[C@@H](C[C@@]3(C)[C@@H]4CC=C5[C@@H](CC[C@H](O)C5(C)C)[C@]4(C)C(=O)C[C@]23C)O1 [ELAEOCARPUCIN E],pIC50,[1],< 5.00
CC(C)(O)/C=C/C(=O)[C@](C)(O)[C@H]1[C@H](O)C[C@@]2(C)[C@@H]3CC=C4[C@@H](C=C(O)C(=O)C4(C)C)[C@]3(C)C(=O)C[C@]12C [CUCURBITACIN I],pIC50,[1],6.72
C/C(=C\[C@H]1C[C@](C)(O)[C@H]2[C@@H](C[C@@]3(C)[C@@H]4CC=C5[C@@H](CC[C@H](O)C5(C)C)[C@]4(C)C(=O)C[C@]23C)O1)CO [ELAEOCARPUCIN C],inhibition,[2],inactive
same,inhibition,[3],inactive
same,pIC50,[4],< 4.70
same,inhibition,[5],inactive
same,pIC50,[1],6.39
CC(=O)OC(C)(C)/C=C/C(=O)[C@](C)(O)[C@H]1[C@H](O)C[C@@]2(C)[C@@H]3CC=C4[C@@H](C[C@H](O)[C@@H](O)C4(C)C)[C@]3(C)C(=O)C[C@]12C,pIC50,[1],6.27
CC(=O)O[C@H]1C(=O)[C@@]2(C)[C@H]([C@H](OC(=O)c3ccccc3)[C@]3(O)C[C@H](OC(=O)[C@H](O)[C@@H](NC(=O)c4ccccc4)c4ccccc4)C(C)=C1C3(C)C)[C@]1(OC(C)=O)CO[C@@H]1C[C@@H]2O [PACLITAXEL],pIC50,[1],8.22
C=C(C)[C@H](O)[C@H]1C[C@](C)(O)[C@H]2[C@@H](C[C@@]3(C)[C@@H]4CC=C5[C@@H](CC[C@H](O)C5(C)C)[C@]4(C)C(=O)C[C@]23C)O1 [ELAEOCARPUCIN A],pIC50,[4],< 4.70
same,pIC50,[1],< 5.00
CC(C)=C[C@@H]1O[C@@H]2C[C@@]3(C)[C@@H]4CC=C5[C@@H](CC[C@H](O)C5(C)C)[C@]4(C)C(=O)C[C@]3(C)[C@H]2[C@@](C)(O)[C@@H]1O [ELAEOCARPUCIN G],pIC50,[1],5.54
C=C(C)[C@@H](O)[C@H]1C[C@](C)(O)[C@H]2[C@@H](C[C@@]3(C)[C@@H]4CC=C5[C@@H](CC[C@H](O)C5(C)C)[C@]4(C)C(=O)C[C@]23C)O1 [ELAEOCARPUCIN B],pIC50,[4],< 4.70
same,pIC50,[1],< 5.00
CC(C)(O)/C=C/C(=O)[C@](C)(O)[C@H]1[C@H](O)C[C@@]2(C)[C@@H]3CC=C4[C@@H](CC(=O)[C@H](O)C4(C)C)[C@]3(C)C(=O)C[C@]12C,pIC50,[4],< 4.70
same,pIC50,[1],7.41
C=C(C)C(=O)[C@H]1C[C@](C)(O)[C@H]2[C@@H](C[C@@]3(C)[C@@H]4CC=C5[C@@H](CC[C@H](O)C5(C)C)[C@]4(C)C(=O)C[C@]23C)O1 [ELAEOCARPUCIN D],pIC50,[1],5.25
CC(C)=C[C@H]1C[C@](C)(O)[C@H]2[C@@H](C[C@@]3(C)[C@@H]4C(=O)C=C5[C@@H](CC[C@H](O)C5(C)C)[C@]4(C)C(=O)C[C@]23C)O1 [ELAEOCARPUCIN H],pIC50,[1],5.57
CC(C)(O)C[C@H]1C[C@](C)(O)[C@H]2[C@@H](C[C@@]3(C)[C@@H]4CC=C5[C@@H](CC[C@H](O)C5(C)C)[C@]4(C)C(=O)C[C@]23C)O1 [ELAEOCARPUCIN F],pIC50,[4],< 4.70
same,pIC50,[1],< 5.00
CC(C)(O)/C=C/C(=O)[C@](C)(O)[C@H]1[C@H](O)C[C@@]2(C)[C@@H]3CC=C4[C@@H](C[C@H](O)C(=O)C4(C)C)[C@]3(C)C(=O)C[C@]12C [CUCURBITACIN D],pIC50,[4],< 4.70
same,pIC50,[1],6.92
CC(C)=C[C@H]1C[C@](C)(O)[C@H]2[C@@H](C[C@@]3(C)[C@@H]4CC=C5[C@@H](CC[C@H](O)C5(C)C)[C@]4(C)C(=O)C[C@]23C)O1,pIC50,[4],< 4.70
same,pIC50,[1],< 5.00
